# Experimental data: ChEMBL document CHEMBL5376013, “Design, synthesis and biological evaluation of novel morpholinopyrimidine-5-carbonitrile derivatives as dual PI3K/mTOR inhibitors” (RSC Med Chem, 2024)
# Assays:
# Type in all cases: functional
# Details in all cases: read-out: GI
# [1] = tested on: CCRF-CEM; assay: Antitumor activity against human CCRF-CEM cells assessed as growth inhibition at 10 uM relative to control
# Method in brief: (§1)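 After drug addition, plates were incubated 48 h at 37 °C under 5% CO2. Adherent cells were fixed with cold TCA (10% final, 60 min, 4 °C) and suspension cells with 16% final TCA. Staining used 0.4% SRB in 1% acetic acid, solubilized in 10 mM trizma, read at A515. Percent growth was calculated from time-zero, control and treated absorbances.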
# [2] = tested on: K562; assay: Antitumor activity against human K562 cells assessed as growth inhibition at 10 uM relative to control; method in brief: as §1
# [3] = tested on: MOLT-4; assay: Antitumor activity against human MOLT-4 cells assessed as growth inhibition at 10 uM relative to control; method in brief: as §1
# [4] = tested on: RPMI-8226; assay: Antitumor activity against human RPMI-8226 cells assessed as growth inhibition at 10 uM relative to control; method in brief: as §1
# [5] = tested on: EKVX; assay: Antitumor activity against human EKVX cells assessed as growth inhibition at 10 uM relative to control; method in brief: as §1
# [6] = tested on: NCI-H226; assay: Antitumor activity against human NCI-H226 cells assessed as growth inhibition at 10 uM relative to control; method in brief: as §1
# [7] = tested on: NCI-H23; assay: Antitumor activity against human NCI-H23 cells assessed as growth inhibition at 10 uM relative to control; method in brief: as §1
# [8] = tested on: NCI-H322M; assay: Antitumor activity against human NCI-H322M cells assessed as growth inhibition at 10 uM relative to control; method in brief: as §1
# [9] = tested on: NCI-H522; assay: Antitumor activity against human NCI-H522 cells assessed as growth inhibition at 10 uM relative to control; method in brief: as §1
# [10] = tested on: COLO 205; assay: Antitumor activity against human COLO 205 cells assessed as growth inhibition at 10 uM relative to control; method in brief: as §1
# [11] = tested on: HCT-116; assay: Antitumor activity against human HCT-116 cells assessed as growth inhibition at 10 uM relative to control; method in brief: as §1
# [12] = tested on: HCT-15; assay: Antitumor activity against human HCT-15 cells assessed as growth inhibition at 10 uM relative to control; method in brief: as §1
# [13] = tested on: HT-29; assay: Antitumor activity against human HT-29 cells assessed as growth inhibition at 10 uM relative to control; method in brief: as §1
# [14] = tested on: KM12; assay: Antitumor activity against human KM12 cells assessed as growth inhibition at 10 uM relative to control; method in brief: as §1
# [15] = tested on: SW-620; assay: Antitumor activity against human SW-620 cells assessed as growth inhibition at 10 uM relative to control
# Method in brief: (§2)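 Drug exposure 48 h at 37 °C, 5% CO2. Adherent cells fixed with cold TCA (10% final), suspension cells with TCA (16% final). Stained with 0.4% SRB in 1% acetic acid, dissolved in 10 mM Tris, A515. Growth relative to time-zero and untreated control.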
# [16] = tested on: SF-268; assay: Antitumor activity against human SF-268 cells assessed as growth inhibition at 10 uM relative to control; method in brief: as §1
# [17] = tested on: SF-539; assay: Antitumor activity against human SF-539 cells assessed as growth inhibition at 10 uM relative to control; method in brief: as §1
# [18] = tested on: SNB-19; assay: Antitumor activity against human SNB-19 cells assessed as growth inhibition at 10 uM relative to control; method in brief: as §2
# [19] = tested on: SNB-75; assay: Antitumor activity against human SNB-75 cells assessed as growth inhibition at 10 uM relative to control; method in brief: as §2
# [20] = tested on: U-251; assay: Antitumor activity against human U-251 cells assessed as growth inhibition at 10 uM relative to control; method in brief: as §2
# [21] = tested on: LOX IMVI; assay: Antitumor activity against human LOX IMVI cells assessed as growth inhibition at 10 uM relative to control; method in brief: as §1
# [22] = tested on: Malme-3M; assay: Antitumor activity against human Malme-3M cells assessed as growth inhibition at 10 uM relative to control; method in brief: as §1
# [23] = tested on: M14; assay: Antitumor activity against human M14 cells assessed as growth inhibition at 10 uM relative to control; method in brief: as §1
# [24] = tested on: MDA-MB-435; assay: Antitumor activity against human MDA-MB-435 cells assessed as growth inhibition at 10 uM relative to control; method in brief: as §1
# [25] = tested on: SK-MEL-2; assay: Antitumor activity against human SK-MEL-2 cells assessed as growth inhibition at 10 uM relative to control; method in brief: as §1
# [26] = tested on: SK-MEL-28; assay: Antitumor activity against human SK-MEL-28 cells assessed as growth inhibition at 10 uM relative to control; method in brief: as §2
# [27] = tested on: SK-MEL-5; assay: Antitumor activity against human SK-MEL-5 cells assessed as growth inhibition at 10 uM relative to control; method in brief: as §2
# [28] = tested on: UACC-257; assay: Antitumor activity against human UACC-257 cells assessed as growth inhibition at 10 uM relative to control; method in brief: as §2
# [29] = tested on: UACC-62; assay: Antitumor activity against human UACC-62 cells assessed as growth inhibition at 10 uM relative to control; method in brief: as §2
# [30] = tested on: OVCAR-3; assay: Antitumor activity against human OVCAR-3 cells assessed as growth inhibition at 10 uM relative to control; method in brief: as §1
# [31] = tested on: OVCAR-5; assay: Antitumor activity against human OVCAR-5 cells assessed as growth inhibition at 10 uM relative to control; method in brief: as §1
# [32] = tested on: OVCAR-8; assay: Antitumor activity against human OVCAR-8 cells assessed as growth inhibition at 10 uM relative to control; method in brief: as §1
# [33] = tested on: NCI/ADR-RES; assay: Antitumor activity against human NCI-ADR-RES cells assessed as growth inhibition at 10 uM relative to control; method in brief: as §1
# [34] = tested on: SK-OV-3; assay: Antitumor activity against human SK-OV-3 cells assessed as growth inhibition at 10 uM relative to control; method in brief: as §2
# [35] = tested on: 786-0; assay: Antitumor activity against human 786-0 cells assessed as growth inhibition at 10 uM relative to control; method in brief: as §1
# [36] = tested on: A498; assay: Antitumor activity against human A498 cells assessed as growth inhibition at 10 uM relative to control; method in brief: as §1
# [37] = tested on: ACHN; assay: Antitumor activity against human ACHN cells assessed as growth inhibition at 10 uM relative to control; method in brief: as §1
# [38] = tested on: CAKI-1; assay: Antitumor activity against human CAKI-1 cells assessed as growth inhibition at 10 uM relative to control; method in brief: as §1
# [39] = tested on: RXF 393; assay: Antitumor activity against human RXF 393 cells assessed as growth inhibition at 10 uM relative to control; method in brief: as §1
# [40] = tested on: SN12C; assay: Antitumor activity against human SN12C cells assessed as growth inhibition at 10 uM relative to control; method in brief: as §2
# [41] = tested on: TK-10; assay: Antitumor activity against human TK-10 cells assessed as growth inhibition at 10 uM relative to control; method in brief: as §2
# [42] = tested on: PC-3; assay: Antitumor activity against human PC-3 cells assessed as growth inhibition at 10 uM relative to control; method in brief: as §1
# [43] = tested on: DU-145; assay: Antitumor activity against human DU-145 cells assessed as growth inhibition at 10 uM relative to control; method in brief: as §1
# [44] = tested on: MCF7; assay: Antitumor activity against human MCF7 cells assessed as growth inhibition at 10 uM relative to control; method in brief: as §1
# [45] = tested on: BT-549; assay: Antitumor activity against human BT-549 cells assessed as growth inhibition at 10 uM relative to control; method in brief: as §1
# [46] = tested on: T47D; assay: Antitumor activity against human T47D cells assessed as growth inhibition at 10 uM relative to control; method in brief: as §2
smiles,measurement,setting,value
N#Cc1c(-c2ccc(Cl)cc2)nc(N/N=C2/C(=O)Nc3ccc(Br)cc32)nc1N1CCOCC1,inhibition of growth at 10 µM,[1],< 1%
same,inhibition of growth at 10 µM,[2],< 1%
same,inhibition of growth at 10 µM,[3],< 1%
same,inhibition of growth at 10 µM,[4],< 1%
same,inhibition of growth at 10 µM,[5],< 1%
same,inhibition of growth at 10 µM,[6],< 1%
same,inhibition of growth at 10 µM,[7],11.9%
same,inhibition of growth at 10 µM,[8],< 1%
same,inhibition of growth at 10 µM,[9],< 1%
same,inhibition of growth at 10 µM,[10],1%
same,inhibition of growth at 10 µM,[11],16.8%
same,inhibition of growth at 10 µM,[12],1%
same,inhibition of growth at 10 µM,[13],< 1%
same,inhibition of growth at 10 µM,[14],< 1%
same,inhibition of growth at 10 µM,[15],< 1%
same,inhibition of growth at 10 µM,[16],< 1%
same,inhibition of growth at 10 µM,[17],< 1%
same,inhibition of growth at 10 µM,[18],< 1%
same,inhibition of growth at 10 µM,[19],< 1%
same,inhibition of growth at 10 µM,[20],33.6%
same,inhibition of growth at 10 µM,[21],14.6%
same,inhibition of growth at 10 µM,[22],< 1%
same,inhibition of growth at 10 µM,[23],< 1%
same,inhibition of growth at 10 µM,[24],< 1%
same,inhibition of growth at 10 µM,[25],< 1%
same,inhibition of growth at 10 µM,[26],< 1%
same,inhibition of growth at 10 µM,[27],< 1%
same,inhibition of growth at 10 µM,[28],< 1%
same,inhibition of growth at 10 µM,[29],< 1%
same,inhibition of growth at 10 µM,[30],< 1%
same,inhibition of growth at 10 µM,[31],< 1%
same,inhibition of growth at 10 µM,[32],< 1%
same,inhibition of growth at 10 µM,[33],< 1%
same,inhibition of growth at 10 µM,[34],< 1%
same,inhibition of growth at 10 µM,[35],< 1%
same,inhibition of growth at 10 µM,[36],26.3%
same,inhibition of growth at 10 µM,[37],< 1%
same,inhibition of growth at 10 µM,[38],< 1%
same,inhibition of growth at 10 µM,[39],< 1%
same,inhibition of growth at 10 µM,[40],< 1%
same,inhibition of growth at 10 µM,[41],< 1%
same,inhibition of growth at 10 µM,[42],< 1%
same,inhibition of growth at 10 µM,[43],< 1%
same,inhibition of growth at 10 µM,[44],1%
same,inhibition of growth at 10 µM,[45],< 1%
same,inhibition of growth at 10 µM,[46],< 1%
